The source made the active and inactive calls. The calls are words filed in the database; no cut-off is given here. Non-standard residues stand in square brackets, D forms with d. Residues, ends and D or L forms follow the SMILES beside them. *: point of attachment. Pyrrolidide = C1CCN(*)C1; Cbz = O=C(OCc1ccccc1)*; Dap = NC[C@H](N)C(=O)O

A short description of test [1]: (§1) Inhibition of Norwalk virus recombinant His6-tagged protease using EDANS-EPDFHLQGPEDLAK-Dabcyl as substrate preincubated for 45 mins followed by substrate addition measured every 1 min for 30 mins by FRET analysis. In a few lines:
(§2)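 Protease purified on Ni-NTA, used at 0.5 μM final. Preincubated with inhibitor (0, 0.05, 0.2, 1, 5, 20, 100, 150 μM) in 50 mM NaH2PO4 pH 8, 50 mM NaCl, 5 mM TCEP, room temperature. Substrate added to 30 μM final. Fluorescence read at ex 360/em 460 nm at 37 °C. Ki derived from initial velocities by Morrison tight-binding fit.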

Test [2] in a line: Inhibition of Houston virus recombinant His6-tagged protease using EDANS-EPDFHLQGPEDLAK-Dabcyl as substrate preincubated for 45 mins followed by substrate addition measured every 1 min for 30 mins by FRET analysis. Details: species or system genotype 2. In a few lines:
as §2

Test [3] in a line: Selectivity ratio of Ki for Houston virus recombinant His6-tagged protease to Ki for Norwalk virus recombinant His6-tagged protease.
The next test concerns Norwalk virus. Described as §1. The gist of the method:
as §2

A word on the Ki: it is a dissociation constant, usually derived from enzyme kinetics or from competition with a known ligand. Consider `CC(C)C[C@H](NC(=O)[C@H](CCC(N)=O)NC(=O)OCc1ccccc1)C(=O)N[C@H](C=O)CCC(=O)N(C)C` (Cbz-Gln-Leu-Glu(NMe2)-aldehyde), for which the Ki in test [1] came to 0.31 µM; in test [2], 4.3 µM. Also, in test [3], the Ratio Ki is 10.

Consider `CCOC(=O)/C=C/[C@H](CCC(=O)N(C)C)NC(=O)[C@H](Cc1ccccc1)NC(=O)[C@H](CC(C)C)NC(=O)OCc1ccccc1`, for which the inhibition result in the test with Norwalk virus was “inactive”.

On to `CNC(=O)CC[C@@H](C=O)NC(=O)[C@H](Cc1ccccc1)NC(=O)[C@H](CC(C)C)NC(=O)OCc1ccccc1` (Cbz-Leu-Phe-Glu(NHMe)-aldehyde), for which, in test [1], the inhibition constant Ki came out at 5.1 µM.

As to `CN(C)C(=O)CC[C@@H](C=O)NC(=O)[C@H](Cc1ccccc1)NC(=O)[C@H](CC(N)=O)NC(=O)OCc1ccccc1` (Cbz-Asn-Phe-Glu(NMe2)-aldehyde), in test [1], the Ki was found to be 1.6 µM.

Take `CCOC(=O)/C=C/[C@H](CCC(N)=O)NC(=O)[C@H](Cc1ccccc1)NC(=O)[C@H](CC(C)C)NC(=O)OCc1ccccc1`: the inhibition result with Norwalk virus is “inactive”.

On to `CC(C)C[C@H](NC(=O)OCc1ccccc1)C(=O)N[C@@H](Cc1ccccc1)C(=O)N[C@H](C=O)CCC(=O)N(C)C` (Cbz-Leu-Phe-Glu(NMe2)-aldehyde), for which the Ki in test [1] was 0.12 µM; in test [2], 7.5 µM. Also, in test [3], the Ratio Ki is 60.

As to `CC(C)C[C@H](NC(=O)[C@H](Cc1c[nH]cn1)NC(=O)OCc1ccccc1)C(=O)N[C@H](C=O)CCC(=O)N(C)C` (Cbz-His-Leu-Glu(NMe2)-aldehyde), the Ki in test [1] was 1.9 µM.

For `CC(=O)[C@H](CCC(=O)N(C)C)NC(=O)[C@H](Cc1ccccc1)NC(=O)[C@H](CC(C)C)NC(=O)OCc1ccccc1`, the inhibitory constant (Ki) in test [1] amounted to 150 µM.

As to `CCOC(=O)/C=C/[C@H](CNC(C)=O)NC(=O)[C@H](Cc1ccccc1)NC(=O)[C@H](CC(C)C)NC(=O)OCc1ccccc1`, the inhibition entry in the test on Norwalk virus is “inactive”.

On to `CC(C)C[C@H](NC(=O)OCc1ccccc1)C(=O)N[C@@H](Cc1ccccc1)C(=O)N[C@H](C=O)CCC(=O)NC1CC1`, for which, in test [1], the Ki stood at 1.4 µM.

Consider `CC(=O)N[C@@H](CC(C)C)C(=O)N[C@@H](Cc1ccccc1)C(=O)N[C@H](C=O)CCC(=O)N(C)C` (Ac-Leu-Phe-Glu(NMe2)-aldehyde), for which the Ki in test [1] was 39 µM.

`CC(C)[C@H](NC(=O)OCc1ccccc1)C(=O)N1CCC[C@H]1C(=O)N[C@H](C=O)CCC(=O)N(C)C` (Cbz-Val-Pro-Glu(NMe2)-aldehyde): the Ki in test [1] came to 8.2 µM.

As for `CC(C)C[C@H](NC(=O)OCc1ccccc1)C(=O)N[C@@H](Cc1ccccc1)C(=O)N[C@H](C=O)CCC(=O)N1CCCC1` (Cbz-Leu-Phe-Glu(Pyrrolidide)-aldehyde), the Ki in test [1] was 0.075 µM.

Regarding `CC(C)C[C@H](NC(=O)OCc1ccccc1)C(=O)N1CCC[C@H]1C(=O)N[C@H](C=O)CCC(=O)N(C)C` (Cbz-Leu-Pro-Glu(NMe2)-aldehyde), the Ki in test [1] came to 46 µM.

Turning to `CC(=O)NC[C@@H](C=O)NC(=O)[C@H](Cc1ccccc1)NC(=O)[C@H](CC(C)C)NC(=O)OCc1ccccc1` (Cbz-Leu-Phe-[Dap](Ac)-aldehyde), the inhibition constant Ki is 1.5 µM in test [1] and 14 µM in test [2]. Moreover, the Ratio Ki in test [3] was determined as 10.

For `CC(C)C[C@H](NC(=O)[C@H](C)NC(=O)OCc1ccccc1)C(=O)N[C@H](C=O)CCC(=O)N(C)C` (Cbz-Ala-Leu-Glu(NMe2)-aldehyde), the inhibitory constant (Ki) in test [1] came out at 0.59 µM; in test [2], 4.6 µM. Besides, the Ratio Ki in test [3] was found to be 10.

For the origin of these results see ChEMBL document CHEMBL3132758, “Synthesis, Activity and Structure-Activity Relationship of Noroviral Protease Inhibitors” (Medchemcomm, 2013).
